Rows were chosen to be rich in hits. Some 1.8% of all compounds tested hit in one or more screens of this group.
NR2E3 ag-1: activates human photoreceptor nuclear receptor NR2E3 | inhibition of corepressor binding, % at 4.78 µM | Q9Y5X4 | actives 0.12% (n = 320,000) | GST-NR2E3/biotin-RetCOR TR-FRET, 1536-well;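 active = percent inhibition above the cutoff of mean plus 3 SD of all tested compounds, set per screening campaign, cut at about 20% in these data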;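 also: 0% = DMSO wells and 100% = biotin wells as full block of FRET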
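System: GST-NR2E3 and biotin-RetCOR proteins; probe or stimulus: 7 nM biotin-RetCOR; doses: compound at 4.8 µM, single dose; schedule: Compound–protein incubation for 5 h at 4 °C; detection: time-resolved FRET; read-out: percent inhibition; controls: biotin wells as high control, 0.6% DMSO wells as low control; format: 1536-well plates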
Rev-erbA mod: modulators of human Rev-erb alpha DNA binding; P20393; Rev-erbα–FITC-DNA binding, fluorescence polarization, 90 min; activity, % at 10 µM; actives 0.79% (n = 370,000);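 active = activity above about 14%, limit read from the data; passing the limit was not always enough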;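 also: 0% = DMSO wells with 35 nM protein and 100% = DMSO wells with 750 nM protein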
Target sequence (P20393 whole entry, looked up): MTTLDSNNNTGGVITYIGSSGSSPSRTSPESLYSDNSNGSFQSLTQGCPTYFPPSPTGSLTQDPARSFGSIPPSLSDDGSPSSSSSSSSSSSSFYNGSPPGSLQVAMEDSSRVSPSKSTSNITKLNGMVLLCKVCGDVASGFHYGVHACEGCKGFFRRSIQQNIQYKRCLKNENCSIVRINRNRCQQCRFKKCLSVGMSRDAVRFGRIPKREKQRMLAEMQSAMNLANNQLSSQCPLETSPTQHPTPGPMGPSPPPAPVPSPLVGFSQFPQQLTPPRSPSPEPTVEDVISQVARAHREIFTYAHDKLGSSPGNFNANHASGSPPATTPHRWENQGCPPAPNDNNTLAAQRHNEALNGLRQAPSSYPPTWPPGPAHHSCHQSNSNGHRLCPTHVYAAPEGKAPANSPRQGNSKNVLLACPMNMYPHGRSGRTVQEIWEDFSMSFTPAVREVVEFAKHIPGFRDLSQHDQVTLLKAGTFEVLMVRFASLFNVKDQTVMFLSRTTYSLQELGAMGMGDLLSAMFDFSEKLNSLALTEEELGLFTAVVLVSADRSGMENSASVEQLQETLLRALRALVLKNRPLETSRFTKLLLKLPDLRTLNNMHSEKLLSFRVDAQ
NR2E3 ag-2: agonists of human NR2E3 nuclear receptor. Q9Y5X4. CHO-S Gal4-NCOR/VP16-NR2E3 two-hybrid, luciferase. inhibition of corepressor binding, % at 3.98 µM. actives 0.35% (n = 360,000). AID 602229;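 active = inhibition above the mean of all tested compounds plus 3 SD, cut at about 70% in these data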;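 also: 0% = DMSO with NR2E3 transfected cells and 100% = cells lacking NR2E3 construct; higher means lower luciferase signal from less NR2E3 corepressor binding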
PG9 binder: PG9 antibody binding by small molecule. TR-FRET gp120-PG9 antibody binding. inhibition, % at 6.7 µM. actives 0.43% (n = 360,000); in the data active = inhibition above about 8.5%
GalR3 antag: antagonists of human GalR3 | HEK293 GalR3-CNG cAMP membrane potential fluorescence; galR3 body fused to GalR1 C-terminus | inhibition, % at 3 µM | actives 0.44% (n = 360,000);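 active = inhibition above the screen-wide average plus 3 SD, cut at about 13% in these data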;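 also: forskolin and galanin both at EC90 stimulate the cells; cAMP rise reported by CNG channel membrane potential dye signal; 0% = forskolin plus galanin with DMSO and 100% = forskolin alone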
GalR3 conf: GalR3 (human) antagonism, confirmation; shares compounds with GalR3 antag; HEK293 GalR3 CNG cAMP biosensor, membrane potential fluorescence; galR3 fused to GalR1 carboxy tail; challenged with forskolin and galanin at EC90; inhibition, % at 3 µM; actives 59% (n = 1,600);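 active = inhibition above the primary screen's cutoff, the mean inhibition of all screened compounds plus 3 SD, cut at about 13% in these data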;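 also: 0% = forskolin plus galanin and 100% = forskolin alone with DMSO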
HEK-CNG parental: counter-screen for GalR3 antagonists: nonspecific agonists in parental HEK-CNG cells; AID 652268; activation, % at 3 µM; shares compounds with GalR3 antag; actives 10% (n = 1,600); HEK293-CNG parental cells, cAMP membrane potential fluorescence; normalised: DMSO wells 0%, forskolin wells 100%; in the data active = activation above about 1.3%
* marks the source's active call; other numbers are inactive results; . = not tested or not shown.

SMILES	NR2E3 ag-1	Rev-erbA mod	NR2E3 ag-2	PG9 binder	GalR3 antag	GalR3 conf	HEK-CNG parental
O=C(CC1CCCC1)N1CC[C@H]2[C@H](CCCN2Cc2ccccc2)C1	.	-4	.	.	.	.	.
CCCCC(=O)N/N=C/c1ccc(N2CCOCC2)c([N+](=O)[O-])c1	0	-2	-2	-4	14*	11	0
COCCCN1C(=O)[C@H](CC(=O)NCc2cccc(C(F)(F)F)c2)[C@]2(C(=O)OC)CCCCC=C12	.	3	.	.	.	.	.
CCC(=O)N1CCCc2cc(S(=O)(=O)N3CCN(c4ncccn4)CC3)ccc21	0	2	-7	0	.	.	.
Cc1ccc(S(=O)(=O)N2C[C@H]3N(C(=O)OC(C)C)N(C(=O)OC(C)C)C[C@H](OC(=O)NCc4ccccc4)[C@@]3(O)C2)cc1	.	2	-29	2	-4	.	.
Nc1cc(-c2ccc(Br)cc2)nn1Cc1ccccc1	.	.	-71	-2	61*	103*	-1
Cc1ccccc1Cn1cc(NC(=O)c2cc(-c3ccco3)on2)cn1	1	0	2	-4	-3	.	.
CCC[C@H]1[C@@H](OC(=O)NCc2ccccc2)CC[C@@]23CCCN2C(=O)CCC[C@@H]13	.	-3	.	.	.	.	.
CC(C)c1c(O)c2c(n(-c3ccccc3)c1=O)CCCC2	0	2	-21	1	.	3	1.9*
CN(Cc1ccco1)S(=O)(=O)c1ccc2c(c1)CCN2C(=O)CC(C)(C)C	.	-7	.	.	.	.	.
CCOC(=O)C(=Cc1ccc(OCc2ccc([N+](=O)[O-])cc2)c(OC)c1)C(=O)OCC	2	-1	-22	-1	.	5	0
COc1cc2c(cc1OC)C(c1ccc(C)cc1)NC(=O)C2 (stereo unspecified)	.	5	-18	0	14*	3	0
CCOc1ccc(NS(=O)(=O)c2ccc(C(=O)N3CCN(c4ncccn4)CC3)cc2)cc1	6	1	29	1	-8	.	.
COc1ccc(C2=NS(=O)(=O)N(C)C(C(=O)N(C)Cc3ccccc3)=C2)cc1OC	1	6	13	-2	15*	22*	-1
O=C(OC12CCCN(C1)/C(=C/c1ccccc1)C2)c1ccc(Cl)cc1 (stereo unspecified)	.	0	.	.	.	.	.
Cc1ccc(C(=O)N2CCCC(CCC(=O)N3CCN(c4ccccn4)CC3)C2)cn1 (stereo unspecified)	4	-4	-4	-1	13*	8	0
Cc1ccc(S(=O)(=O)NN2C(=O)c3ccccc3NC2c2ccccn2)cc1 (stereo unspecified)	-2	1	29	-2	14*	-1	0
O=C(Cc1ccccc1)N1CCC(Oc2cccnc2)CC1	.	-2	.	.	.	.	.
Cc1cccc(NC(=O)n2ccc3ccc(-c4ccc5cc[nH]c5c4)cc32)c1	.	-3	.	.	.	.	.
CCOC(=O)N1CCN(C(=O)C[C@H]2C[C@@]3(C(=O)OC)C(=C[C@H](C4CCCC4)O[C@@H]3C)N(CCc3ccc(OC)c(OC)c3)C2=O)CC1	.	2	.	.	.	.	.
CC(=O)NCCC1CCN(c2nc3nonc3nc2N(C)Cc2ccccc2)CC1	1	-6	-13	0	20*	0	0
COc1ccccc1C(=O)COC(=O)c1ccc(-n2cnnn2)cc1	1	-3	-45	0	-4	.	.
CC(=O)CC/C=C(\C)CC/C=C(\C)CC/C=C(\C)CCC=C(C)C	.	-4	.	.	.	.	.
CCOC(=O)[C@@]12CCCC3=C1N(CCC3)C(=O)[C@H]2CC(=O)NCCCN1CCCC1=O	.	-1	.	.	.	.	.
COc1ccc(CN2CCC(CNC(=O)NC3CCCC3)CC2)cc1	.	-5	.	.	.	.	.
SMILES	NR2E3 ag-1	Rev-erbA mod	NR2E3 ag-2	PG9 binder	GalR3 antag	GalR3 conf	HEK-CNG parental
CN1C(=O)c2cc(NS(=O)(=O)c3cccc(F)c3)ccc2OC[C@@H]2O[C@H](CC(=O)O)CC[C@H]21	.	-1	.	.	.	.	.
O=C1c2c(O)cccc2C(C2OC(CO)C(O)C(O)C2O)c2cc(CO)cc(O)c21 (stereo unspecified)	.	0	.	.	.	.	.
COc1ccc(N2C(=O)CC(NCc3ccc(F)cc3)C2=O)cc1 (stereo unspecified)	1	9	-9	-1	15*	14*	0
O=C(O)c1cc(-c2ccccc2)nc2nc(N3CCCCC3)sc12	3	0	.	-1	13*	0	0
COC(=O)[C@]12C[C@H](CC(=O)N3CCN(C(=O)c4ccco4)CC3)C(=O)N(CCc3ccc(OC)c(OC)c3)C1=C[C@H](COCc1ccccc1)O[C@@H]2C	.	2	.	.	.	.	.
Cc1ccc2[nH]c(=O)c(CN(Cc3nnnn3C3CCCC3)C3CCCCC3)cc2c1	5	-6	-4	1	14*	1	1
N#C/C(N=Nc1ccccc1O)=N\Nc1ccccc1O	-4	-10	-6	-11	61*	84*	-2
CCC(C)NS(=O)(=O)c1ccc(S(=O)(=O)N(CCc2ccc(OC)c(OC)c2)Cc2cccs2)cc1 (stereo unspecified)	0	7	6	0	26*	56*	-1
CC(C)N1CCCCC(NC(=O)Cc2ccccc2)C1=O (stereo unspecified)	.	-1	.	.	.	.	.
O=C(O)COc1ccc(/C=C/c2ccc3cccc([N+](=O)[O-])c3n2)cc1	-8	5	9	-2	16*	21*	0
CCOC(=O)c1cc(-c2ccc(F)cc2)nc2c1c(=O)[nH]c(=O)n2Cc1ccccc1	2	-9	10	0	-4	.	.
Cc1cc(NCCO)nc(-n2nc(C)cc2C)n1	-3	-6	-28	1	13*	0	0
O=C(N[C@@H]1CCCc2c1cnn2-c1ccc(F)cc1F)c1ccccn1	.	-1	.	.	.	.	.
O=C(C1=C(O)C(=O)N(CCN2CCOCC2)C1c1ccco1)c1cc2ccccc2o1 (stereo unspecified)	14	4	-10	4	-7	.	.
CCN(CC)c1ccc(C2=NNC(=O)CC2C)cc1[N+](=O)[O-] (stereo unspecified)	0	-6	-3	0	52*	65*	0
O=c1[nH]c2cc(NCCO)c([N+](=O)[O-])cc2[nH]1	-11	5	-15	-12	21*	33*	2.8*
CC(C)CC1NC(=O)N(CC(=O)Nc2ccc3c(c2)CCC3)C1=O (stereo unspecified)	-1	1	1	-2	-7	.	.
c1ccc(-c2c[nH]c3cccc(C4CCCCC4)c23)cc1	.	5	.	.	.	.	.
O=C(CCC(=O)N1CCN(c2ccc(F)cc2)CC1)c1ccc(Cl)cc1	2	-3	22	-2	-8	.	.

Assay outcomes: PubChem BioAssay, several laboratories
